In ChEMBL document CHEMBL1811806, “Synthesis and biological evaluation of 4β-acrylamidopodophyllotoxin congeners as DNA damaging agents” (2011):
The source made the active and inactive calls. The calls are words filed in the database; no cut-off is given here.

What was measured:
[1] = system: ZR-75-1; assay: Cytotoxicity against human ZR-75-1 cells after 48 hrs by sulforhodamine B assay; format: functional; conditions: ZR-75-1, 48 h
How it was run: (§1)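 SRB growth assay, 48 h continuous exposure. Cells grown in DMEM with 10% FBS and 2 mM L-glutamine, plated at densities set by doubling time, preincubated 24 h at 37 °C, 5% CO2. Four concentrations (0.1, 1, 10, 100 µM) in triplicate wells. TCA fixation, 0.4% SRB staining, absorbance at 540 nm against 690 nm reference. GI50 from time-zero-corrected growth; repeated three times.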

[2] = Cytotoxicity against human Gurav cells after 48 hrs by sulforhodamine B assay; format: functional; how it was run: as §1
[3] = Cytotoxicity against human DWD cells after 48 hrs by sulforhodamine B assay; format: functional; how it was run: as §1
[4] = system: COLO 205; assay: Cytotoxicity against human COLO205 cells after 48 hrs by sulforhodamine B assay; format: functional; conditions: COLO 205, 48 h; how it was run: as §1
[5] = system: HOP-62; assay: Cytotoxicity against human HOP62 cells after 48 hrs by sulforhodamine B assay; format: functional; conditions: HOP-62, 48 h; how it was run: as §1
[6] = system: A2780; assay: Cytotoxicity against human A2780 cells after 48 hrs by sulforhodamine B assay; format: functional; conditions: A2780, 48 h; how it was run: as §1
[7] = system: MCF7; assay: Cytotoxicity against human MCF7 cells after 48 hrs by sulforhodamine B assay; format: functional; conditions: MCF7, 48 h; how it was run: as §1
[8] = system: MCF7; assay: Cytotoxicity against human MCF7 cells at 2 to 4 uM after 24 hrs by MTT assay; format: functional, cell-based
How it was run: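 MCF-7 cells in DMEM with 10% fetal calf serum and penicillin/streptomycin, seeded at 10,000 cells/well and incubated overnight. Treated at 2 and 4 µM for 24 h, then medium replaced with MTT and incubated 2 h at 37 °C. Formazan dissolved in extraction buffer and read at 570 nm.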

[9] = system: A549; assay: Cytotoxicity against human A549 cells after 48 hrs by sulforhodamine B assay; format: functional; conditions: A549, 48 h; how it was run: as §1
[10] = system: MCF7; assay: Cell cycle arrest in human MCF7 cells assessed as accumulation at GO phase at 2 uM after 24 hrs by propidium iodide staining based flow cytometry (reference value: 6.09%); format: functional
[11] = system: MCF7; assay: Cell cycle arrest in human MCF7 cells assessed as accumulation at G1 phase at 2 uM after 24 hrs by propidium iodide staining based flow cytometry (reference value: 60.5%); format: functional
[12] = system: MCF7; assay: Cell cycle arrest in human MCF7 cells assessed as accumulation at S phase at 2 uM after 24 hrs by propidium iodide staining based flow cytometry (reference value: 6.99%); format: functional
[13] = system: MCF7; assay: Cell cycle arrest in human MCF7 cells assessed as accumulation at G2/M phase at 2 uM after 24 hrs by propidium iodide staining based flow cytometry (reference value: 26.42%); format: functional
[14] = system: MCF7; assay: Induction of apoptosis in human MCF7 cells assessed as single-strand DNA break at 2 uM after 24 hrs by comet assay relative to control; format: functional
How it was run: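 Alkaline comet assay in MCF-7 cells after 24 h at 2 µM. Electrophoresis 20 min at 40 V in 0.5% TBE pH 8, SYBR Green I stain, fluorescence microscopy; percentage of cells with tails scored.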

[15] = system: MCF7; assay: Induction of apoptosis in human MCF7 cells assessed as double-strand DNA breaks at 2 uM after 24 hrs measured as phosphorylation at ser-139 on H2AX protein by immunostaining relative to control; format: functional
How it was run: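 MCF-7 cells on coverslips treated 24 h at 2 µM, fixed in 4% paraformaldehyde for 20 min at room temperature, blocked with 1% BSA for 60 min. Anti-γ-H2AX (Ser139) antibody at 1:100 for 2 h at room temperature, then FITC-conjugated anti-rabbit secondary for 1 h. Foci-positive cells scored as percentage against DMSO control.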

Compound	GI50 [1] [µM]	GI50 [2] [µM]	GI50 [3] [µM]	GI50 [4] [µM]	GI50 [5] [µM]	GI50 [6] [µM]	GI50 [7] [µM]	Activity [8]	GI50 [9] [µM]	Activity [10] [%]	Activity [11] [%]	Activity [12] [%]	Activity [13] [%]	Activity [14] [%]	Activity [15]
COc1ccc(/C=C(/C(=O)N[C@@H]2c3cc4c(cc3[C@@H](c3cc(OC)c(OC)c(OC)c3)[C@H]3C(=O)OC[C@@H]32)OCO4)c2cc(OC)c(OC)c(OC)c2)cc1[N+](=O)[O-]	2.2	2.6	2.9	2.7	2.3	2.5	–	–	–	–	–	–	–	–	–
COc1cc(/C(=C\c2ccc(O)c([N+](=O)[O-])c2)C(=O)N[C@@H]2c3cc4c(cc3[C@@H](c3cc(OC)c(OC)c(OC)c3)[C@H]3C(=O)OC[C@@H]32)OCO4)cc(OC)c1OC	0.18	0.19	< 0.1	2	0.19	2.2	2.7	–	–	–	–	–	–	–	–
COc1ccc(F)c(/C=C(/C(=O)N[C@@H]2c3cc4c(cc3[C@@H](c3cc(OC)c(OC)c(OC)c3)[C@H]3C(=O)OC[C@@H]32)OCO4)c2cc(OC)c(OC)c(OC)c2)c1	2.7	2.5	–	–	–	–	–	–	–	–	–	–	–	–	–
COc1ccc(/C=C(/C(=O)N[C@@H]2c3cc4c(cc3[C@@H](c3cc(OC)c(OC)c(OC)c3)[C@H]3C(=O)OC[C@@H]32)OCO4)c2cc(OC)c(OC)c(OC)c2)cc1	2.9	2.2	2.3	0.17	–	2.5	2.9	–	–	–	–	–	–	–	–
COc1ccccc1/C=C(/C(=O)N[C@@H]1c2cc3c(cc2[C@@H](c2cc(OC)c(OC)c(OC)c2)[C@H]2C(=O)OC[C@@H]21)OCO3)c1ccc([N+](=O)[O-])cc1	–	–	–	–	–	–	–	Active	–	–	–	–	–	–	–
COc1cc(/C=C(/C(=O)N[C@@H]2c3cc4c(cc3[C@@H](c3cc(OC)c(OC)c(OC)c3)[C@H]3C(=O)OC[C@@H]32)OCO4)c2cc(OC)c(OC)c(OC)c2)ccc1O	2.9	–	–	–	2.5	–	–	–	2.4	–	–	–	–	–	–
COc1ccccc1/C(=C\c1ccc([N+](=O)[O-])cc1)C(=O)O	–	–	–	–	–	–	–	inactive	–	3.07	66.28	10.53	20.12	20	30%
COc1cccc2c1C(=O)c1c(O)c3c(c(O)c1C2=O)C[C@@](O)(C(=O)CO)C[C@@H]3O[C@H]1C[C@H](N)[C@H](O)[C@H](C)O1 [DOXORUBICIN]	0.11	< 0.1	< 0.1	< 0.1	0.15	< 0.1	0.13	–	< 0.1	–	–	–	–	–	–
COc1cc([C@@H]2c3cc4c(cc3[C@H](O)[C@H]3COC(=O)[C@H]23)OCO4)cc(OC)c1OC [PODOFILOX]	–	–	–	–	–	–	–	inactive	–	5.9	2.38	5.13	86.59	–	inactive
COc1cc(/C(=C\c2cccc([N+](=O)[O-])c2)C(=O)N[C@@H]2c3cc4c(cc3[C@@H](c3cc(OC)c(OC)c(OC)c3)[C@H]3C(=O)OC[C@@H]32)OCO4)cc(OC)c1OC	–	2.1	< 0.1	–	0.17	2.5	2.7	–	2.4	–	–	–	–	–	–
COc1cc(/C(=C\c2ccc([N+](=O)[O-])cc2)C(=O)N[C@@H]2c3cc4c(cc3[C@@H](c3cc(OC)c(OC)c(OC)c3)[C@H]3C(=O)OC[C@@H]32)OCO4)cc(OC)c1OC	2.2	2.1	2.4	2.1	2.7	2.6	–	–	–	–	–	–	–	–	–
COc1cc(/C(=C\c2ccc(O)cc2)C(=O)N[C@@H]2c3cc4c(cc3[C@@H](c3cc(OC)c(OC)c(OC)c3)[C@H]3C(=O)OC[C@@H]32)OCO4)cc(OC)c1OC	2.7	2.7	2.7	–	2.6	–	–	–	2.3	–	–	–	–	–	–
COc1cc(/C=C(/C(=O)N[C@@H]2c3cc4c(cc3[C@@H](c3cc(OC)c(OC)c(OC)c3)[C@H]3C(=O)OC[C@@H]32)OCO4)c2cc(OC)c(OC)c(OC)c2)ccc1F	2.2	2.4	–	–	2.5	–	–	–	–	–	–	–	–	–	–
COc1ccc(/C=C(/C(=O)N[C@@H]2c3cc4c(cc3[C@@H](c3cc(OC)c(OC)c(OC)c3)[C@H]3C(=O)OC[C@@H]32)OCO4)c2cc(OC)c(OC)c(OC)c2)c(F)c1	2.5	0.18	0.19	–	0.17	2.7	2.4	–	2.1	–	–	–	–	–	–
COc1ccc(/C=C\c2cc(OC)c(OC)c(OC)c2)cc1O [COMBRETASTATIN A4]	–	–	–	–	–	–	–	–	–	5.07	2.49	8.03	84.41	–	50%
COc1cc([C@@H]2c3cc4c(cc3[C@@H](O[C@@H]3O[C@@H]5CO[C@@H](C)O[C@H]5[C@H](O)[C@H]3O)[C@H]3COC(=O)[C@H]23)OCO4)cc(OC)c1O [ETOPOSIDE]	0.2	0.5	0.6	0.13	0.8	1.3	2.1	Active	3.08	7.54	17.29	12.31	62.86	10	70%
COc1ccccc1/C=C(/C(=O)N[C@@H]1c2cc3c(cc2[C@@H](c2cc(OC)c(OC)c(OC)c2)[C@H]2C(=O)OC[C@@H]21)OCO3)c1ccccc1[N+](=O)[O-]	–	–	–	–	–	–	–	Active	–	–	–	–	–	–	–
COc1cccc(/C=C(/C(=O)N[C@@H]2c3cc4c(cc3[C@@H](c3cc(OC)c(OC)c(OC)c3)[C@H]3C(=O)OC[C@@H]32)OCO4)c2cc(OC)c(OC)c(OC)c2)c1	0.18	2.1	2.2	–	0.18	< 0.1	< 0.1	Active	2.7	4.83	52.49	6.43	36.35	–	–
COc1ccc(/C=C(/C(=O)N[C@@H]2c3cc4c(cc3[C@@H](c3cc(OC)c(OC)c(OC)c3)[C@H]3C(=O)OC[C@@H]32)OCO4)c2cc(OC)c(OC)c(OC)c2)cc1F	–	–	–	2.4	–	–	2.7	–	–	–	–	–	–	–	–
COc1ccc(/C=C(/C(=O)N[C@@H]2c3cc4c(cc3[C@@H](c3cc(OC)c(OC)c(OC)c3)[C@H]3C(=O)OC[C@@H]32)OCO4)c2cc(OC)c(OC)c(OC)c2)cc1O	–	–	–	–	2.9	–	–	–	2.9	–	–	–	–	–	–
